One series concerns WeeI. Briefly: continuous DTNB. The format is biochemical, Acinetobacter baumannii. The conditions noted are these: AcCoA saturating, 5 mM MgCl2, 50 mM HEPES pH 7.4, 25 °C. In short, it runs like this:
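AcCoA and UDP-4-amino varied separately, the other held saturating; AcCoA Km taken at 4 mM UDP-4-amino. Initial rates from the linear portion over 5 min; duplicates; background without UDP-4-amino subtracted.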

Another series addresses WeeH (Acinetobacter baumannii, UniProt V5RC66). The experiment in a line: radioactive transfer to Und-P, organic extraction. The series is classed as biochemical. The conditions noted are these: undecaprenyl phosphate, 50 mM MgCl2, 30 mM Tris-acetate pH 8.0, 1% Triton X-100, 3% DMSO, 25 °C.
Series [1] relates to CC(=O)N[C@H]1[C@@H](OP(=O)(O)OP(=O)(O)OC[C@H]2O[C@@H](n3ccc(=O)[nH]c3=O)[C@H](O)[C@@H]2O)O[C@H](C)[C@@H](N)[C@@H]1O. The experiment in a line: purified protein. Particulars: conditions not stated separately for this enzyme.
For series [2], the system named is CC(=O)SCCNC(=O)CCNC(=O)[C@H](O)C(C)(C)COP(=O)(O)OP(=O)(O)OC[C@H]1O[C@@H](n2cnc3c(N)ncnc32)[C@H](O)[C@@H]1OP(=O)(O)O. Briefly: purified protein. The conditions noted are these: conditions not stated separately for this enzyme.
Series [3] has as its system CC(=O)N[C@H]1[C@@H](OP(=O)(O)OP(=O)(O)OC[C@H]2O[C@@H](n3ccc(=O)[nH]c3=O)[C@H](O)[C@@H]2O)O[C@H](C)C(=O)[C@@H]1O. Briefly: purified protein. Particulars: conditions not stated separately for this enzyme.
The test system of a further series is N[C@@H](CCC(=O)O)C(=O)O. Briefly: purified protein. Particulars: conditions not stated separately for this enzyme.

Consider `CC(=O)N[C@H]1[C@@H](OP(=O)(O)OP(=O)(O)OC[C@H]2O[C@@H](n3ccc(=O)[nH]c3=O)[C@H](O)[C@@H]2O)O[C@H](C)[C@@H](N)[C@@H]1O` [UDP-4-amino, UDP-2-acetamido-4-amino-2,4,6-trideoxy-α-D-glucose], for which the Km in the series on WeeI worked out at 4300 ± 140 µM.
Regarding `CC(=O)N[C@H]1[C@@H](OP(=O)(O)OP(=O)(O)OC[C@H]2O[C@@H](n3ccc(=O)[nH]c3=O)[C@H](O)[C@@H]2O)O[C@H](C)[C@@H](NC(C)=O)[C@@H]1O` [UDP-diNAcBac, UDP-2,4-diacetamido-2,4,6-trideoxy-α-D-glucose], the “radioactive transfer to Und-P, organic extraction” value at WeeH is recorded as “This phosphoglycosyltransferase exhibited clear selectivity for UDP-diNAcBac over all other UDP-sugars”.
As to “PglB-ATD (Neisseria gonorrhoeae FA 1090)”, in series [1], the Michaelis-Menten constant (Km) stood at 192 ± 26 µM, the kcat stood at 2000 ± 82 s⁻¹ and the kcat/Km was 1e+07 M⁻¹ s⁻¹. In series [2], the Km came out at 338 ± 47 µM, the kcat is 2300 ± 110 s⁻¹ and the kcat/Km is 6.9e+06 M⁻¹ s⁻¹.
Turning to “PglD (Campylobacter jejuni subsp. jejuni NCTC 11168 = ATCC 700819)”, in series [1], the Km is 311 ± 23 µM, the kcat came to 12000 ± 380 s⁻¹ and the kcat/Km was found to be 4e+07 M⁻¹ s⁻¹. For the same compound, in series [2], the Km worked out at 194 ± 30 µM, the kcat came to 11000 ± 500 s⁻¹ and the kcat/Km is 5.5e+07 M⁻¹ s⁻¹.
Regarding “PglE (Campylobacter jejuni subsp. jejuni NCTC 11168 = ATCC 700819)”, in series [3], the Km stood at 366 ± 57 µM, the kcat worked out at 2.4 ± 0.1 s⁻¹ and the kcat/Km is 6600 M⁻¹ s⁻¹. Besides, in the series on N[C@@H](CCC(=O)O)C(=O)O, the Km was 11,000 ± 340 μM, the kcat is 0.028 ± 0.0003 s⁻¹ and the kcat/Km stood at 2.6 M⁻¹ s⁻¹.

In general, Km refers to the concentration of substrate that gives half-maximal velocity. A word on the kcat: it is the maximal rate divided by the concentration of active sites. By kcat/Km is commonly meant the second-order rate constant that governs catalysis at low substrate concentration.

The values are drawn from paper PMC3722612 (Archives of biochemistry and biophysics, 2013).
